# Measurements pooled from the literature.
# Each line is one published result; the experiments were not run side by side.
# Target: RAC-gamma serine/threonine-protein kinase (AKT3, Homo sapiens, UniProt Q9Y243)
SMILES,read-out,technique,tested at,remaining binding [%]
Cc1cnn2ncc(-c3ccnc(N(C)C)n3)c2c1,binding,,1 µM,98
COc1cnc(Nc2cccc(S(N)(=O)=O)c2)nc1N1CCN(c2ccccc2)CC1,binding,competition with immobilised ligand,1 µM,100
CN(C)c1ncc(F)c(-c2cnn3ncccc23)n1,binding,,1 µM,100
C[C@@H]1CN(c2cc(-c3n[nH]c4ccc(OC5(C)CC5)cc34)ncn2)C[C@H](C)O1,cell-free assay,competition with immobilised ligand,0.1 µM,86
FC(F)(F)Oc1cccc(-c2cnc3ccc(-c4ccncc4)nn23)c1,cell-free assay,competition with immobilised ligand,5 µM,99
N[C@@H]1CCN(c2nccc(-c3cnn4ncccc34)n2)C1,binding,,1 µM,95
Nc1ncc2c(n1)-c1c([nH]c3ccc(C#CC4CC4)cc13)CCCC2,binding,competition with immobilised ligand,1 µM,69
F[C@@H]1CCN(c2nccc(-c3cnn4ncccc34)n2)C1,binding,,1 µM,93
CCCOc1ccc([C@H]2[C@H](C(=O)O)[C@@H](c3ccc4c(c3)OCO4)CN2CC(=O)Nc2c(CC)cccc2CC)cc1,cell-free assay,competition with immobilised ligand,1 µM,82
O=C(c1ccc(Nc2ncc(Cl)c(-c3ccc(Cl)s3)n2)cc1)N1CCC(N2CCCC2)CC1,binding,competition with immobilised ligand,1 µM,100
O=C(NS(=O)(=O)c1ccc(NCC2CCOCC2)c([N+](=O)[O-])c1)c1ccc(N2CCN(Cc3ccc(C(F)(F)F)cc3-c3ccc(Cl)cc3)CC2)cc1Oc1cnc2[nH]ccc2c1,cell-free assay,competition with immobilised ligand,1 µM,89
Cc1cnc(Nc2ccc(C(=O)N3CCC(N4CCCC4)CC3)cc2)nc1-c1cc2ccccc2s1,binding,competition with immobilised ligand,1 µM,100
C=CC(=O)N1CCC(C(=O)NCC(=O)N2CCN(c3nc(-c4cnc(N)nc4C(F)F)nc(N4CCOCC4)n3)CC2)CC1,binding,competition with immobilised ligand,1 µM,100
O=C(Nc1c[nH]nc1C(=O)NC1CCNCC1)c1cc(F)cc(F)c1,binding,competition with immobilised ligand,1 µM,100
c1cnn2ncc(-c3ccnc(N4CCC45COC5)n3)c2c1,binding,,1 µM,86
c1ccc(N2CCN(Cc3nc4ccccc4[nH]3)CC2)nc1,binding,competition with immobilised ligand,1 µM,100
C[C@H]1CCN(c2nccc(-c3cnn4ncccc34)n2)C1,binding,,1 µM,99
CCC(=O)N[C@H]1CC[C@@H](C(=O)N(C)c2ccc(-c3nc4ccccc4o3)cc2)C1,cell-free assay,competition with immobilised ligand,1 µM,100
O=C(c1ccc(Nc2ncc(Cl)c(-c3cc4ccccc4s3)n2)cc1)N1CCC(N2CCCC2)CC1,binding,competition with immobilised ligand,1 µM,100
c1cncc(-c2cccc(Nc3nccc(NC4CCCCC4)n3)c2)c1,binding,competition with immobilised ligand,10 µM,69
COc1ccc2c(c1)O[C@H](c1ccc(OC)c(OC)c1)C[C@@H]2NC(=O)C1(c2ccc3c(c2)OC(F)(F)O3)CC1,cell-free assay,competition with immobilised ligand,1 µM,100
